Laboratory results as given in publication PMC11612064 (EJNMMI Radiopharmacy and Chemistry, 2024).

Columns and labels:
[1] = test system: human ACE2; conditions: ref Wang et al. [2024], Joshi et al. [2016]; cited from earlier work
[2] = test system: human testicular ACE; conditions: ref Wang et al. [2024], Joshi et al. [2016]; cited from earlier work
[3] = target: bovine carboxypeptidase A; conditions: ref Wang et al. [2024], Joshi et al. [2016]; cited from earlier work
[4] = target: ACE2 (Homo sapiens, UniProt Q9BYF1); assay: In vivo biodistribution studies; design: species or system humanized ACE2 mice; conditions: 30 min after injection, i.v. tail vein 3.7 MBq/kg, mean ± SD, n = 3
How it was run: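 Male humanized ACE2 knock-in mice (C57BL/6 background, 6 weeks old) under 1.5% isoflurane, kept warm, received the ¹⁸F-labelled test compound by lateral tail vein and were killed by cervical dislocation 30 min later. Organs were weighed and gamma-counted, decay-corrected to euthanasia, and reported as %ID/g. Anti-ACE2 IHC AOD (integrated optical density/area) was linearly regressed against %ID/g.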

ACE2, sequence (Q9BYF1 18-805): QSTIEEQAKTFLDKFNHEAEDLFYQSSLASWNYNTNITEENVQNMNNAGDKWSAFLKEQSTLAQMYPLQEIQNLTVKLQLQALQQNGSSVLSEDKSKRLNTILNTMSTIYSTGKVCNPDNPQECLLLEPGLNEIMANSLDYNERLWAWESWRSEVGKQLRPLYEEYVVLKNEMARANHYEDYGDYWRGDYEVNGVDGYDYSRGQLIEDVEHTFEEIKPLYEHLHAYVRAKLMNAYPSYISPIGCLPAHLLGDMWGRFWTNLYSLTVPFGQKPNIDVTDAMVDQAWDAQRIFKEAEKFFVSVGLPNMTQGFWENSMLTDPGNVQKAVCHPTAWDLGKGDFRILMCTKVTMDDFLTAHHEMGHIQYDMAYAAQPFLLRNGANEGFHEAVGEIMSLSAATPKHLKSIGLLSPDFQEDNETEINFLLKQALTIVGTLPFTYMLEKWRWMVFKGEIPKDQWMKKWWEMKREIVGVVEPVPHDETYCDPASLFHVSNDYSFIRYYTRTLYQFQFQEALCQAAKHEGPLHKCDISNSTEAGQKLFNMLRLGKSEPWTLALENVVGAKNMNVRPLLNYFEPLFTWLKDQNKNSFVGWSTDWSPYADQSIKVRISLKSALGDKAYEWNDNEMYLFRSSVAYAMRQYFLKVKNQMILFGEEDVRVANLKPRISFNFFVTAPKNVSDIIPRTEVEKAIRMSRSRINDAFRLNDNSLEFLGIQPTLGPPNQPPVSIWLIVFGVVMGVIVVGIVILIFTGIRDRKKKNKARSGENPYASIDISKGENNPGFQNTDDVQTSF

CC(C)C[C@H](N[C@@H](Cc1cncn1Cc1cc(Cl)cc(Cl)c1)C(=O)O)C(=O)O [MLN-4760]
IC50 [1]: 0.00044 µM
IC50 [2]: > 100 µM
IC50 [3]: 27 µM

CC(C)C[C@H](N[C@@H](Cc1cncn1Cc1cc([18F])cc(Cl)c1)C(=O)O)C(=O)O [^18F-MLN-4760]
Tissue uptake, Belly fat [4]: 0.48 ± 0.45 %ID/g
Tissue uptake, Cerebellum [4]: 0.40 ± 0.22 %ID/g
Tissue uptake, Cerebrum [4]: 3.18 ± 4.31 %ID/g
Tissue uptake, Eyeball [4]: 2.84 ± 0.74 %ID/g
Tissue uptake, Heart [4]: 3.26 ± 0.28 %ID/g
Tissue uptake, Kidneys [4]: 4.73 ± 0.58 %ID/g
Tissue uptake, Large intestine [4]: 3.34 ± 1.88 %ID/g
Tissue uptake, Liver [4]: 2.31 ± 0.77 %ID/g
Tissue uptake, Lung [4]: 2.49 ± 1.09 %ID/g
Tissue uptake, Medulla [4]: 1.83 ± 0.27 %ID/g
Tissue uptake, Muscle [4]: 2.27 ± 0.75 %ID/g
Tissue uptake, Oesophagus [4]: 11.32 ± 4.13 %ID/g
Tissue uptake, Parotid [4]: 1.93 ± 0.79 %ID/g
Tissue uptake, Shoulder fat [4]: 2.84 ± 1.56 %ID/g
Tissue uptake, Small intestine [4]: 2.74 ± 0.90 %ID/g
Tissue uptake, Spleen [4]: 1.58 ± 2.11 %ID/g
Tissue uptake, Stomach [4]: 3.34 ± 2.71 %ID/g
Tissue uptake, Testicles [4]: 2.91 ± 1.95 %ID/g
